Measurements from ChEMBL document CHEMBL4406880, “Design, synthesis, and bioactivity of dihydropyrimidine derivatives as kinesin spindle protein inhibitors” (Bioorg Med Chem, 2019).

Key:
Format in all cases: functional
[1] = test system: CCRF-CEM; test: Growth inhibition of human CCRF-CEM cells assessed as growth percentage at 10 uM incubated for 48 hrs by sulforhodamine B assay relative to control; conditions: read-out: Activity
How it was run: (§1)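 NCI-60 one-dose screen: cells in RPMI 1640 with 5% FBS and 2 mM L-glutamine, plated at 5,000–40,000 cells/well and preincubated 24 h at 37 °C, 5% CO2. Compound is added from a DMSO stock to a final 10 µM and incubated 48 h. Cells are TCA-fixed and stained with sulforhodamine B, read at 515 nm. Output is % growth versus untreated control, with a time-zero plate.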

[2] = test system: MOLT-4; test: Growth inhibition of human MOLT4 cells assessed as growth percentage at 10 uM incubated for 48 hrs by sulforhodamine B assay relative to control; conditions: MOLT-4, 48 h, read-out: Activity
How it was run: (§2)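 NCI-60 one-dose screen. Cells in RPMI 1640 with 5% FBS and 2 mM L-glutamine, seeded at 5,000–40,000 cells/well according to doubling time, and preincubated overnight at 37 °C, 5% CO2. A time-zero plate was TCA-fixed at drug addition. Compound from DMSO stock, final 10 µM, 48 h; DMSO vehicle controls. Fixation with TCA, 10% final (16% for suspension cells). SRB stain, Tris solubilization, A515. Result given as % growth versus untreated cells.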

[3] = test system: HOP-92; test: Growth inhibition of human HOP92 cells assessed as growth percentage at 10 uM incubated for 48 hrs by sulforhodamine B assay relative to control; conditions: HOP-92, 48 h, read-out: Activity; how it was run: as §2
[4] = test system: NCI-H23; test: Growth inhibition of human NCI-H23 cells assessed as growth percentage at 10 uM incubated for 48 hrs by sulforhodamine B assay relative to control; conditions: NCI-H23, 48 h, read-out: Activity; how it was run: as §2
[5] = test system: COLO 205; test: Growth inhibition of human COLO205 cells assessed as growth percentage at 10 uM incubated for 48 hrs by sulforhodamine B assay relative to control; conditions: COLO 205, 48 h, read-out: Activity; how it was run: as §1
[6] = test system: HCC 2998; test: Growth inhibition of human HCC2998 cells assessed as growth percentage at 10 uM incubated for 48 hrs by sulforhodamine B assay relative to control; conditions: HCC 2998, 48 h, read-out: Activity; how it was run: as §1
[7] = test system: HT-29; test: Growth inhibition of human HT-29 cells assessed as growth percentage at 10 uM incubated for 48 hrs by sulforhodamine B assay relative to control; conditions: HT-29, 48 h, read-out: Activity; how it was run: as §2
[8] = test system: SF-539; test: Growth inhibition of human SF539 cells assessed as growth percentage at 10 uM incubated for 48 hrs by sulforhodamine B assay relative to control; conditions: SF-539, 48 h, read-out: Activity
How it was run: (§3)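 NCI-60 single-dose screen. Cells were grown in RPMI 1640 with 5% FBS and 2 mM L-glutamine and plated at 5,000–40,000 cells/well. After an overnight preincubation at 37 °C in 5% CO2, compound was added at a final 10 µM from a DMSO stock, with DMSO/PBS controls. After 48 h, cells were TCA-fixed and stained with 0.4% SRB, and absorbance was read at 515 nm. Growth is given as a percentage of untreated control.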

[9] = test system: SNB-19; test: Growth inhibition of human SNB19 cells assessed as growth percentage at 10 uM incubated for 48 hrs by sulforhodamine B assay relative to control; conditions: SNB-19, 48 h, read-out: Activity; how it was run: as §3
[10] = test system: MDA-MB-435; test: Growth inhibition of human MDA-MB-435 cells assessed as growth percentage at 10 uM incubated for 48 hrs by sulforhodamine B assay relative to control; conditions: MDA-MB-435, 48 h, read-out: Activity; how it was run: as §2
[11] = test system: SK-MEL-28; test: Growth inhibition of human SK-MEL-28 cells assessed as growth percentage at 10 uM incubated for 48 hrs by sulforhodamine B assay relative to control; conditions: SK-MEL-28, 48 h, read-out: Activity; how it was run: as §3
[12] = test system: IGROV-1; test: Growth inhibition of human IGROV1 cells assessed as growth percentage at 10 uM incubated for 48 hrs by sulforhodamine B assay relative to control; conditions: IGROV-1, 48 h, read-out: Activity; how it was run: as §2
[13] = test system: OVCAR-3; test: Growth inhibition of human OVCAR3 cells assessed as growth percentage at 10 uM incubated for 48 hrs by sulforhodamine B assay relative to control; conditions: OVCAR-3, 48 h, read-out: Activity; how it was run: as §2
[14] = test system: OVCAR-8; test: Growth inhibition of human OVCAR8 cells assessed as growth percentage at 10 uM incubated for 48 hrs by sulforhodamine B assay relative to control; conditions: OVCAR-8, 48 h, read-out: Activity; how it was run: as §3
[15] = test system: NCI/ADR-RES; test: Growth inhibition of human NCI/ADR-RES cells assessed as growth percentage at 10 uM incubated for 48 hrs by sulforhodamine B assay relative to control; conditions: read-out: Activity; how it was run: as §2
[16] = test system: 786-0; test: Growth inhibition of human 786-0 cells assessed as growth percentage at 10 uM incubated for 48 hrs by sulforhodamine B assay relative to control; conditions: 786-0, 48 h, read-out: Activity; how it was run: as §1
[17] = test system: CAKI-1; test: Growth inhibition of human Caki1 cells assessed as growth percentage at 10 uM incubated for 48 hrs by sulforhodamine B assay relative to control; conditions: CAKI-1, 48 h, read-out: Activity; how it was run: as §1
[18] = test system: RXF 393; test: Growth inhibition of human RXF393 cells assessed as growth percentage at 10 uM incubated for 48 hrs by sulforhodamine B assay relative to control; conditions: RXF 393, 48 h, read-out: Activity; how it was run: as §3
[19] = test system: TK-10; test: Growth inhibition of human TK10 cells assessed as growth percentage at 10 uM incubated for 48 hrs by sulforhodamine B assay relative to control; conditions: TK-10, 48 h, read-out: Activity; how it was run: as §3
[20] = test system: UO-31; test: Growth inhibition of human UO31 cells assessed as growth percentage at 10 uM incubated for 48 hrs by sulforhodamine B assay relative to control; conditions: UO-31, 48 h, read-out: Activity; how it was run: as §3
[21] = test system: DU-145; test: Growth inhibition of human DU145 cells assessed as growth percentage at 10 uM incubated for 48 hrs by sulforhodamine B assay relative to control; conditions: DU-145, 48 h, read-out: Activity; how it was run: as §1
[22] = test system: MCF7; test: Growth inhibition of human MCF7 cells assessed as growth percentage at 10 uM incubated for 48 hrs by sulforhodamine B assay relative to control; conditions: MCF7, 48 h, read-out: Activity; how it was run: as §2
[23] = test system: Hs-578T; test: Growth inhibition of human Hs 578T cells assessed as growth percentage at 10 uM incubated for 48 hrs by sulforhodamine B assay relative to control; conditions: read-out: Activity; how it was run: as §2
[24] = test system: BT-549; test: Growth inhibition of human BT549 cells assessed as growth percentage at 10 uM incubated for 48 hrs by sulforhodamine B assay relative to control; conditions: BT-549, 48 h, read-out: Activity; how it was run: as §1
[25] = test system: T47D; test: Growth inhibition of human T47D cells assessed as growth percentage at 10 uM incubated for 48 hrs by sulforhodamine B assay relative to control; conditions: read-out: Activity; how it was run: as §3
[26] = test system: MDA-MB-468; test: Growth inhibition of human MDA-MB-468 cells assessed as growth percentage at 10 uM incubated for 48 hrs by sulforhodamine B assay relative to control; conditions: MDA-MB-468, 48 h, read-out: Activity; how it was run: as §2

SMILES: CC1=C(C(=O)OC(C)C)C(c2ccc3c(c2)OCO3)NC(=O)N1 (racemic)
- growth at 10 µM [1]: 113%
- growth at 10 µM [2]: 108%
- growth at 10 µM [3]: 111%
- growth at 10 µM [4]: 98.8%
- growth at 10 µM [5]: 124%
- growth at 10 µM [6]: 116%
- growth at 10 µM [7]: 103%
- growth at 10 µM [8]: 100%
- growth at 10 µM [9]: 93.6%
- growth at 10 µM [10]: 110%
- growth at 10 µM [11]: 108%
- growth at 10 µM [12]: 101%
- growth at 10 µM [13]: 114%
- growth at 10 µM [14]: 100%
- growth at 10 µM [15]: 105%
- growth at 10 µM [16]: 102%
- growth at 10 µM [17]: 93.9%
- growth at 10 µM [18]: 113%
- growth at 10 µM [19]: 98.8%
- growth at 10 µM [20]: 84.9%
- growth at 10 µM [21]: 108%
- growth at 10 µM [22]: 96.5%
- growth at 10 µM [23]: 102%
- growth at 10 µM [24]: 93.7%
- growth at 10 µM [25]: 101%
- growth at 10 µM [26]: 104%

SMILES: CC(=O)C1=C(C)NC(=S)NC1c1ccc2c(c1)OCO2 (racemic)
- growth at 10 µM [1]: 101%
- growth at 10 µM [2]: 98.8%
- growth at 10 µM [3]: 92.5%
- growth at 10 µM [4]: 107%
- growth at 10 µM [5]: 109%
- growth at 10 µM [6]: 108%
- growth at 10 µM [7]: 106%
- growth at 10 µM [8]: 98.7%
- growth at 10 µM [9]: 98.9%
- growth at 10 µM [10]: 103%
- growth at 10 µM [11]: 116%
- growth at 10 µM [12]: 104%
- growth at 10 µM [13]: 109%
- growth at 10 µM [14]: 103%
- growth at 10 µM [15]: 112%
- growth at 10 µM [16]: 103%
- growth at 10 µM [17]: 91.9%
- growth at 10 µM [18]: 102%
- growth at 10 µM [19]: 97.6%
- growth at 10 µM [20]: 81%
- growth at 10 µM [21]: 111%
- growth at 10 µM [22]: 103%
- growth at 10 µM [23]: 101%
- growth at 10 µM [24]: 108%
- growth at 10 µM [25]: 96.2%
- growth at 10 µM [26]: 113%

SMILES: CC1=C(C(=O)OCC(C)C)C(c2ccc3c(c2)OCO3)NC(=O)N1 (racemic)
- growth at 10 µM [1]: 104%
- growth at 10 µM [2]: 109%
- growth at 10 µM [3]: 102%
- growth at 10 µM [4]: 102%
- growth at 10 µM [5]: 119%
- growth at 10 µM [6]: 108%
- growth at 10 µM [7]: 105%
- growth at 10 µM [8]: 104%
- growth at 10 µM [9]: 107%
- growth at 10 µM [10]: 109%
- growth at 10 µM [11]: 113%
- growth at 10 µM [12]: 94.8%
- growth at 10 µM [13]: 117%
- growth at 10 µM [14]: 103%
- growth at 10 µM [15]: 106%
- growth at 10 µM [16]: 104%
- growth at 10 µM [17]: 96.3%
- growth at 10 µM [18]: 101%
- growth at 10 µM [19]: 99.4%
- growth at 10 µM [20]: 84.8%
- growth at 10 µM [21]: 109%
- growth at 10 µM [22]: 101%
- growth at 10 µM [23]: 118%
- growth at 10 µM [24]: 99.4%
- growth at 10 µM [25]: 97.5%
- growth at 10 µM [26]: 100%
